Legend:
[1] = target: Replicase polyprotein 1ab (Middle East respiratory syndrome-related coronavirus (isolate UnitedKingdom/H123990006/2012) (Betacoronavirus England 1) (Humancoronavirus EMC), UniProt K9N7C7); test: Inhibition of Middle East respiratory syndrome-related coronavirus 3CL protease using Dabcyl-KTSAVLQ/SGFRKME-Edans as substrate incubated for 30 mins followed by substrate addition measured after 1 hr by FRET assay
Method in brief: (§1)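 Purified recombinant 3CLpro of FIPV, MERS-CoV or SARS-CoV was preincubated 30 min at 37 °C with serial compound dilutions or DMSO. Buffer: 20 mM HEPES pH 8, 200 mM NaCl, 0.4 mM EDTA, 60% glycerol, 6 mM DTT. Substrate was then added and fluorescence read 1 h later (ex 360/em 460 nm), minus no-protease background. IC50 came from variable-slope fits, at least two determinations.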

[2] = target: Replicase polyprotein 1ab (Feline coronavirus (strain FIPV WSU-79/1146) (FCoV), UniProt Q98VG9); test: Inhibition of Feline infectious peritonitis virus 3CL protease using Dabcyl-KTSAVLQ/SGFRKME-Edans as substrate incubated for 30 mins followed by substrate addition measured after 1 hr by FRET assay; method in brief: as §1
Replicase polyprotein 1ab (Feline coronavirus (strain FIPV WSU-79/1146) (FCoV), UniProt Q98VG9), sequence (Q98VG9 2904-3205 limits assumed): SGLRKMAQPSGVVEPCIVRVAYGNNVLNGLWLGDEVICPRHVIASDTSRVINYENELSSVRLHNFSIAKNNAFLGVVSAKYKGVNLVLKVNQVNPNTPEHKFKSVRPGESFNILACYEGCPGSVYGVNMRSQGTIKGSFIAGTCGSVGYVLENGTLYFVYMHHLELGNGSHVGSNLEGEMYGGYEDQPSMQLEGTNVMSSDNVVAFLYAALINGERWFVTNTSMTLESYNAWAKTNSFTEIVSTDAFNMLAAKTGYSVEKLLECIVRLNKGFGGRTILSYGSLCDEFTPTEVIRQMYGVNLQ

[3] = target: Replicase polyprotein 1ab (Severe acute respiratory syndrome-related coronavirus, UniProt P0C6X7); test: Inhibition of SARS coronavirus 3CL protease using Dabcyl-KTSAVLQ/SGFRKME-Edans as substrate incubated for 30 mins followed by substrate addition measured after 1 hr by FRET assay; method in brief: as §1
[4] = Cytotoxicity against mouse CCL-9.1 assessed as reduction in cell viability after 72 hrs by CytoTox 96 nonradioactive cytotoxicity assay; settings: CCL-9.1 cells
Method in brief: (§2)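 Confluent Vero81, CRFK or CCL9.1 cells were exposed to compound at 1–100 μM for 72 h. Cytotoxicity was read with the CytoTox 96 nonradioactive kit. CC50 was taken as the dose giving 50% cell death, averaged over at least two determinations.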

[5] = Cytotoxicity against African green monkey Vero81 cells assessed as reduction in cell viability after 72 hrs by CytoTox 96 nonradioactive cytotoxicity assay; type: cell-based; settings: chlorocebus sabaeus; method in brief: as §2
[6] = system: Feline infectious peritonitis virus; test: Antiviral activity against Feline infectious peritonitis virus infected in […] cells assessed as reduction in viral titer after 48 hrs; type: functional, organism-based; settings: Alphacoronavirus 1, 48 h
[7] = Cytotoxicity against cat CRFK cells assessed as reduction in cell viability after 72 hrs by CytoTox 96 nonradioactive cytotoxicity assay; type: cell-based, Felis catus; method in brief: as §2
[8] = system: Middle East respiratory syndrome-related coronavirus; test: Antiviral activity against Middle East respiratory syndrome-related coronavirus infected in African green monkey Vero81 cells assessed as reduction in viral titer after 48 hrs; type: functional, organism-based
[9] = Selectivity index, ratio of CC50 for African green monkey Vero81 cells to IC50 for Middle East respiratory syndrome-related coronavirus; type: toxicity; settings: read-out: Ratio CC50/IC50

Replicase polyprotein 1ab (Middle East respiratory syndrome-related coronavirus (isolate UnitedKingdom/H123990006/2012) (Betacoronavirus England 1) (Humancoronavirus EMC), UniProt K9N7C7), sequence (K9N7C7 3248-3553 limits assumed): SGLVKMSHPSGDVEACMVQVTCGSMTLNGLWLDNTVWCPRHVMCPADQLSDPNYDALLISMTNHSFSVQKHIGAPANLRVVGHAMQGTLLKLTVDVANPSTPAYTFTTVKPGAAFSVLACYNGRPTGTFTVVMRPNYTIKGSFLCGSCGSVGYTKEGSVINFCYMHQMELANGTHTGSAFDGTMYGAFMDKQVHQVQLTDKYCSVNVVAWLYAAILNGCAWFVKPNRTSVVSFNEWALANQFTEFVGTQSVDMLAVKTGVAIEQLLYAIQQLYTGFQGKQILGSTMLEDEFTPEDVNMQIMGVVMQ

| Compound | IC50 [1] | IC50 [2] | IC50 [3] | CC50 at 72 h [4] | CC50 at 72 h [5] | EC50 [6] | CC50 at 72 h [7] | EC50 [8] | selectivity ratio [9] |
| --- | --- | --- | --- | --- | --- | --- | --- | --- | --- |
| CC(C)C[C@H](NC(=O)OC1(Cc2ccccc2)CCN(S(C)(=O)=O)CC1)C(=O)N[C@@H](C[C@@H]1CCNC1=O)C(O)S(=O)(=O)O (some centres not stated) | 900 nM | 1100 nM | 4300 nM | – | – | – | – | – | – |
| CC(C)C[C@H](NC(=O)OC1(Cc2ccccc2)CCN(C(=O)OC(C)(C)C)CC1)C(=O)N[C@@H](C[C@@H]1CCNC1=O)C(O)S(=O)(=O)O (some centres not stated) | 700 nM | 2100 nM | 6300 nM | > 100000 nM | > 100000 nM | 100 nM | > 100000 nM | 800 nM | – |
| CCOC(=O)N1CCC(OC(=O)N[C@@H](CC(C)C)C(=O)N[C@H](C=O)C[C@@H]2CCNC2=O)CC1 | 600 nM | 1300 nM | 3200 nM | – | – | – | – | – | – |
| CC(C)C[C@H](NC(=O)OC1CCN(C(=O)OC(C)(C)C)CC1)C(=O)N[C@@H](C[C@@H]1CCNC1=O)C(O)S(=O)(=O)O (some centres not stated) | 400 nM | 2400 nM | 5100 nM | > 100000 nM | > 100000 nM | 1500 nM | > 100000 nM | 500 nM | > 250 |
| CCC1(OC(=O)N[C@@H](CC(C)C)C(=O)N[C@@H](C[C@@H]2CCNC2=O)C(O)S(=O)(=O)O)CCN(C(=O)OC(C)(C)C)CC1 (some centres not stated) | 7500 nM | 6700 nM | 4100 nM | – | – | – | – | – | – |
| CC(C)C[C@H](NC(=O)OC1(Cc2ccccc2)CCN(C(=O)OC(C)(C)C)CC1)C(=O)N[C@H](C=O)C[C@@H]1CCNC1=O | 800 nM | 1600 nM | 5200 nM | – | – | – | – | – | – |
| CC(C)C[C@H](NC(=O)OC1CCN(C(=O)OC(C)(C)C)CC1)C(=O)N[C@H](C=O)C[C@@H]1CCNC1=O | 600 nM | 800 nM | 2100 nM | – | – | – | – | – | – |
| CC(C)C[C@H](NC(=O)OC1CCN(S(C)(=O)=O)CC1)C(=O)N[C@@H](C[C@@H]1CCNC1=O)C(O)S(=O)(=O)O (some centres not stated) | 600 nM | 2300 nM | 42100 nM | – | – | – | – | – | – |
| CCC1(OC(=O)N[C@@H](CC(C)C)C(=O)N[C@H](C=O)C[C@@H]2CCNC2=O)CCN(C(=O)OC(C)(C)C)CC1 | 6100 nM | 5500 nM | 5500 nM | – | – | – | – | – | – |
| CC(C)C[C@H](NC(=O)OC1(Cc2ccccc2)CCN(S(C)(=O)=O)CC1)C(=O)N[C@H](C=O)C[C@@H]1CCNC1=O | 700 nM | 800 nM | 3900 nM | – | – | – | – | – | – |
| CCOC(=O)N1CCC(OC(=O)N[C@@H](CC(C)C)C(=O)N[C@@H](C[C@@H]2CCNC2=O)C(O)S(=O)(=O)O)CC1 (some centres not stated) | 500 nM | 1100 nM | 8800 nM | – | – | – | – | – | – |
| CC(C)C[C@H](NC(=O)OC1CCN(S(C)(=O)=O)CC1)C(=O)N[C@H](C=O)C[C@@H]1CCNC1=O | 700 nM | 3500 nM | 28800 nM | – | – | – | – | – | – |

Reference: ChEMBL document CHEMBL4196085, “Structure-guided design of potent and permeable inhibitors of MERS coronavirus 3CL protease that utilize a piperidine moiety as a novel design element” (Eur J Med Chem, 2018)
